From ChEMBL document CHEMBL1128448, “Synthesis and antifungal activity of new azole derivatives containing an N-acylmorpholine ring” (1995)
Converted amounts (≈) assume the structure as drawn.

Legend:
Aspergillus fumigatus [1] = assay: In vivo evaluation of minimum inhibitory concentration against Aspergillus fumigatus 33; format: functional; details: in the assay text read “In vitro” for “In vivo”
Procedure, shortened: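 Agar dilution MIC. Inocula were 10^5 cfu/mL; 10 µL was spotted onto Kimmig's agar with 0.5% glycerol containing twofold drug dilutions (80 to 0.025 µg/mL). Drug stocks were 800 µg/mL in 50% ethanol. Plates were incubated at 25 °C, 48 h for yeasts and 120 h for molds and dermatophytes.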

Aspergillus niger = assay: In vitro evaluation of minimum inhibitory concentration against Aspergillus niger 18; format: functional; details: Aspergillus niger; read-out: MIC
Procedure, shortened: (§1)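 Stocks are 800 μg/mL in 50% ethanol. Each plate gets 10 μL of inoculum at 10^5 cfu/mL. Incubation at 25 °C, 48 h for yeasts and 120 h for dermatophytes and molds. Organisms are ATCC strains or clinical isolates.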

Candida albicans [2] = assay: In vitro evaluation of minimum inhibitory concentration against Candida albicans 76; format: functional; procedure, shortened: as §1
Candida albicans [3] = assay: In vivo evaluation of minimum inhibitory concentration against Candida albicans 406; format: functional
Procedure, shortened: (§2)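 Broth macrodilution MIC following NCCLS M27-P, in RPMI-1640 buffered with 0.165 M MOPS. Fluconazole was dissolved in water and other drugs in DMSO. C. parapsilosis ATCC 22019 served as the reference strain in every run. MIC was the lowest concentration giving turbidity at or below the 80% inhibition standard.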

Candida albicans [4] = assay: In vivo evaluation of minimum inhibitory concentration against Candida albicans 60; format: functional; procedure, shortened: as §2
[5] = system: Meyerozyma guilliermondii; assay: In vitro evaluation of minimum inhibitory concentration against Candida guilliermondii 26; format: functional; details: Meyerozyma guilliermondii; read-out: MIC; procedure, shortened: as §1
Pichia kudriavzevii = assay: In vitro evaluation of minimum inhibitory concentration against Candida krusei 70; format: functional; details: Pichia kudriavzevii; read-out: MIC; procedure, shortened: as §1
Candida parapsilosis = assay: In vitro evaluation of minimum inhibitory concentration against Candida parapsilosis 61; format: functional; details: Lodderomyces parapsilosis; read-out: MIC; procedure, shortened: as §1
Candida tropicalis = assay: In vitro evaluation of minimum inhibitory concentration against Candida tropicalis 2.11; format: functional; details: Candida tropicalis; read-out: MIC; procedure, shortened: as §1
Mus sp. [6] = assay: In vivo evaluation of % survival rate after peroral administration on 3rd day at dose 2.5 mg/kg; format: functional; details: Mus sp., po
Mus sp. [7] = assay: In vivo evaluation of % survival rate after peroral administration on 5th day at dose 2.5 mg/kg; format: functional; details: Mus sp., po
Mus sp. [8] = assay: In vivo evaluation of % survival rate after peroral administration on 7th day at dose 2.5 mg/kg; format: functional; details: Mus sp., po
Mus sp. [9] = assay: In vivo evaluation of % survival rate after peroral administration on 9th day at dose 2.5 mg/kg; format: functional; details: Mus sp., po
Microsporum canis = assay: In vitro evaluation of minimum inhibitory concentration against Microsporum canis 47; format: functional; details: Microsporum canis; read-out: MIC; procedure, shortened: as §1
Nannizzia gypsea = assay: In vitro evaluation of minimum inhibitory concentration against Microsporum gypseum 22; format: functional; details: Nannizzia gypsea; read-out: MIC; procedure, shortened: as §1
Nakaseomyces glabratus = assay: In vitro evaluation of minimum inhibitory concentration against Torulopsis glabrata 78; format: functional; details: Nakaseomyces glabratus; read-out: MIC; procedure, shortened: as §1
Trichophyton benhamiae = assay: In vitro evaluation of minimum inhibitory concentration against Trichophyton mentagrophytes 23; format: functional, Arthroderma benhamiae; details: Trichophyton benhamiae; read-out: MIC; procedure, shortened: as §1
Trichophyton rubrum = assay: In vitro evaluation of minimum inhibitory concentration against Trichophyton rubrum 90; format: functional; details: Trichophyton rubrum; read-out: MIC; procedure, shortened: as §1
Rhodotorula mucilaginosa = assay: In vitro evaluation of minimum inhibitory concentration against Rhodotorula rubra 16; format: functional; details: Rhodotorula mucilaginosa; read-out: MIC; procedure, shortened: as §1
Kluyveromyces marxianus = assay: In vitro evaluation of minimum inhibitory concentration against Candida pseudotropicalis 13; format: functional; procedure, shortened: as §1
Aspergillus flavus = assay: In vitro evaluation of minimum inhibitory concentration against Aspergillus flavus 19; format: functional; details: Aspergillus flavus; read-out: MIC; procedure, shortened: as §1
Aspergillus fumigatus [10] = assay: In vitro evaluation of minimum inhibitory concentration against Aspergillus fumigatus 33; format: functional; details: Aspergillus fumigatus; read-out: MIC; procedure, shortened: as §1
Mus sp. [11] = assay: In vivo evaluation of % survival rate after peroral administration on 3rd day at dose 1 mg/kg; format: functional; details: route oral, 1 mg/kg
Mus sp. [12] = assay: In vivo evaluation of % survival rate after peroral administration on 5th day at dose 1 mg/kg; format: functional; details: route oral, 1 mg/kg
Mus sp. [13] = assay: In vivo evaluation of % survival rate after peroral administration on 7th day at dose 1 mg/kg; format: functional; details: route oral, 1 mg/kg
Mus sp. [14] = assay: In vivo evaluation of % survival rate after peroral administration on 9th day at dose 1 mg/kg; format: functional; details: route oral, 1 mg/kg
Rattus norvegicus [15] = assay: In vivo evaluation of antifungal activity against vaginal candidosis in rat at dose 0.25 mg/kg on 10th day; format: functional
Procedure, shortened: (§3)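 Groups of 10 female Wistar rats given estradiol 25 mg/kg sc on day -5, infected intravaginally with C. albicans by sterile swab on day 0; infection confirmed on day 3 by swab culture (TSB, then Sabouraud agar). Oral dosing once daily on days 3, 4, 5; vehicle controls. Vaginal swabs cultured on days 10 and 15; read-out % cured (culture-negative).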

Rattus norvegicus [16] = assay: In vivo evaluation of antifungal activity against vaginal candidosis in rat at dose 0.5 mg/kg on 10th day; format: functional
Procedure, shortened: (§4)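 Female Wistar rats, 10 per group, received estradiol 25 mg/kg sc on day -5. On day 0 they were infected intravaginally with C. albicans by sterile swab. Infection was confirmed on day 3 by culturing the swab in TSB and then on Sabouraud agar. Oral dosing was once daily on days 3, 4 and 5; controls got vehicle only. Vaginal swabs taken on days 10 and 15 were cultured and read the next day.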

Rattus norvegicus [17] = assay: In vivo evaluation of antifungal activity against vaginal candidosis in rat at dose 0.5 mg/kg on 15th day; format: functional; procedure, shortened: as §4
Rattus norvegicus [18] = assay: In vivo evaluation of antifungal activity against vaginal candidosis in rat at dose 0.25 mg/kg on 15th day; format: functional; procedure, shortened: as §3
[19] = Candida albicans, read-out: MIC

| SMILES | MIC (Aspergillus niger) | MIC [5] | MIC (Pichia kudriavzevii) | MIC (Candida parapsilosis) | MIC (Candida tropicalis) | MIC (Microsporum canis) | MIC (Nannizzia gypsea) | MIC (Nakaseomyces glabratus) | MIC (Trichophyton benhamiae) | MIC (Trichophyton rubrum) | MIC (Rhodotorula mucilaginosa) | MIC (Aspergillus flavus) | further results |
| --- | --- | --- | --- | --- | --- | --- | --- | --- | --- | --- | --- | --- | --- |
| C[C@H]1N(C(=O)c2ccc(C(F)(F)F)cc2)CC(=O)O[C@@]1(Cn1cncn1)c1ccc(C(F)(F)F)cc1 (racemic) | > 80 µg/mL | > 80 µg/mL | > 80 µg/mL | > 80 µg/mL | > 80 µg/mL | > 80 µg/mL | > 80 µg/mL | > 80 µg/mL | > 80 µg/mL | > 80 µg/mL | > 80 µg/mL | > 80 µg/mL | MIC (Aspergillus fumigatus [1]): > 80 µg/mL; MIC (Candida albicans [2]; [19]): > 80 µg/mL; MIC (Candida albicans [3]; [19]): > 80 µg/mL; MIC (Candida albicans [4]; [19]): > 80 µg/mL; survival at 2.5 mg/kg (Mus sp. [6]): 20%; survival at 2.5 mg/kg (Mus sp. [7]): 20%; survival at 2.5 mg/kg (Mus sp. [8]): 10%; survival at 2.5 mg/kg (Mus sp. [9]): 10%; MIC (Kluyveromyces marxianus; Kluyveromyces marxianus, read-out: MIC): 80 µg/mL (≈ 156 µM) |
| C[C@H]1N(C(=O)c2ccc(C(F)(F)F)cc2)CC(=O)O[C@@]1(Cn1cncn1)c1ccc(Cl)cc1Cl (stereo in doubt; (-)-32a) | > 80 µg/mL | 80 µg/mL (≈ 156 µM) | > 80 µg/mL | 40 µg/mL (≈ 77.9 µM) | 40 µg/mL (≈ 77.9 µM) | > 80 µg/mL | > 80 µg/mL | > 80 µg/mL | > 80 µg/mL | > 80 µg/mL | > 80 µg/mL | > 80 µg/mL | MIC (Aspergillus fumigatus [10]): > 80 µg/mL; MIC (Candida albicans [2]): 20 µg/mL (≈ 39 µM); MIC (Candida albicans [3]): 5 µg/mL (≈ 9.74 µM); MIC (Candida albicans [4]): 10 µg/mL (≈ 19.5 µM); Survival (Mus sp. [11]): 100%; Survival (Mus sp. [12]): 100%; Survival (Mus sp. [13]): 70%; Survival (Mus sp. [14]): 10%; Cure rate (Rattus norvegicus [15]): 70%; Cure rate (Rattus norvegicus [16]): 80%; Cure rate (Rattus norvegicus [17]): 100%; MIC (Kluyveromyces marxianus): 10 µg/mL (≈ 19.5 µM); Cure rate (Rattus norvegicus [18]): 70% |
